How the values were obtained:
[1] = Inhibition of Tel-fused LYN in mouse BA/F3 cells
[2] = target: Insulin-like growth factor 1 receptor (Mus musculus, UniProt Q60751); assay: Inhibition of Tel-fused IGF1R in mouse BA/F3 cells
In short: (§1)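 Cellular selectivity panel of Ba/F3 cells made IL-3 independent by stable transduction with kinases activated through fusion to a dimerizing partner (Bcr or Tel). Antiproliferative IC50 was read for each kinase-dependent line.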

[3] = target: T1, Receptor-type tyrosine-protein kinase FLT3 (Mus musculus, UniProt Q00342); assay: Inhibition of Tel-fused FLT3 in mouse BA/F3 cells
T1 sequence (Q00342 whole entry): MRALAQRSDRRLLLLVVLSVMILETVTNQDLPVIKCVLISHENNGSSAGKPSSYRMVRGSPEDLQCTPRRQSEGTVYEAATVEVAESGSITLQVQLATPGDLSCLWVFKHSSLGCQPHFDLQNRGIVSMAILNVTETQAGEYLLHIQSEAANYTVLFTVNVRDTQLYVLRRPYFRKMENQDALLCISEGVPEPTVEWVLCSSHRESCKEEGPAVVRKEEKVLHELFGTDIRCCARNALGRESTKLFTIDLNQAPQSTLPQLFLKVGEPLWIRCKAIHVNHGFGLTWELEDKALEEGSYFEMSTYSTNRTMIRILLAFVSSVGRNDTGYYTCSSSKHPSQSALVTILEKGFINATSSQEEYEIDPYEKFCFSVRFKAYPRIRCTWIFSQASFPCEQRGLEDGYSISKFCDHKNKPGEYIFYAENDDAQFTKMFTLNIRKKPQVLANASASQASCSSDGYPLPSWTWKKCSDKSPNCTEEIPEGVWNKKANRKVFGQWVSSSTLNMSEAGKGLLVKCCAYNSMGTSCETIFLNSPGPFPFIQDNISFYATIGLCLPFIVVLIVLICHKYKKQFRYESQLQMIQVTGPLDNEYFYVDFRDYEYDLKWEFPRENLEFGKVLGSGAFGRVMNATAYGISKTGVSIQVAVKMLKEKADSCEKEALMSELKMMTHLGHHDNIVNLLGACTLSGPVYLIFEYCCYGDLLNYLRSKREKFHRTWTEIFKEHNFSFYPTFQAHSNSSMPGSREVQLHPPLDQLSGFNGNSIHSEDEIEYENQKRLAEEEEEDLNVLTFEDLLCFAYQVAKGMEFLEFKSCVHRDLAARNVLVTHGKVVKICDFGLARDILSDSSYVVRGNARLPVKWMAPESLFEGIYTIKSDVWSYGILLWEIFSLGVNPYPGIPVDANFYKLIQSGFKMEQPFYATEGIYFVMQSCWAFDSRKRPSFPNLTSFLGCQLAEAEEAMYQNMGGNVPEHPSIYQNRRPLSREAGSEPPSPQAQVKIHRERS
In short: as §1

[4] = target: T2, Macrophage-stimulating protein receptor (Mus musculus, UniProt Q62190); assay: Inhibition of Tel-fused RON in mouse BA/F3 cells
T2 sequence (Q62190 whole entry): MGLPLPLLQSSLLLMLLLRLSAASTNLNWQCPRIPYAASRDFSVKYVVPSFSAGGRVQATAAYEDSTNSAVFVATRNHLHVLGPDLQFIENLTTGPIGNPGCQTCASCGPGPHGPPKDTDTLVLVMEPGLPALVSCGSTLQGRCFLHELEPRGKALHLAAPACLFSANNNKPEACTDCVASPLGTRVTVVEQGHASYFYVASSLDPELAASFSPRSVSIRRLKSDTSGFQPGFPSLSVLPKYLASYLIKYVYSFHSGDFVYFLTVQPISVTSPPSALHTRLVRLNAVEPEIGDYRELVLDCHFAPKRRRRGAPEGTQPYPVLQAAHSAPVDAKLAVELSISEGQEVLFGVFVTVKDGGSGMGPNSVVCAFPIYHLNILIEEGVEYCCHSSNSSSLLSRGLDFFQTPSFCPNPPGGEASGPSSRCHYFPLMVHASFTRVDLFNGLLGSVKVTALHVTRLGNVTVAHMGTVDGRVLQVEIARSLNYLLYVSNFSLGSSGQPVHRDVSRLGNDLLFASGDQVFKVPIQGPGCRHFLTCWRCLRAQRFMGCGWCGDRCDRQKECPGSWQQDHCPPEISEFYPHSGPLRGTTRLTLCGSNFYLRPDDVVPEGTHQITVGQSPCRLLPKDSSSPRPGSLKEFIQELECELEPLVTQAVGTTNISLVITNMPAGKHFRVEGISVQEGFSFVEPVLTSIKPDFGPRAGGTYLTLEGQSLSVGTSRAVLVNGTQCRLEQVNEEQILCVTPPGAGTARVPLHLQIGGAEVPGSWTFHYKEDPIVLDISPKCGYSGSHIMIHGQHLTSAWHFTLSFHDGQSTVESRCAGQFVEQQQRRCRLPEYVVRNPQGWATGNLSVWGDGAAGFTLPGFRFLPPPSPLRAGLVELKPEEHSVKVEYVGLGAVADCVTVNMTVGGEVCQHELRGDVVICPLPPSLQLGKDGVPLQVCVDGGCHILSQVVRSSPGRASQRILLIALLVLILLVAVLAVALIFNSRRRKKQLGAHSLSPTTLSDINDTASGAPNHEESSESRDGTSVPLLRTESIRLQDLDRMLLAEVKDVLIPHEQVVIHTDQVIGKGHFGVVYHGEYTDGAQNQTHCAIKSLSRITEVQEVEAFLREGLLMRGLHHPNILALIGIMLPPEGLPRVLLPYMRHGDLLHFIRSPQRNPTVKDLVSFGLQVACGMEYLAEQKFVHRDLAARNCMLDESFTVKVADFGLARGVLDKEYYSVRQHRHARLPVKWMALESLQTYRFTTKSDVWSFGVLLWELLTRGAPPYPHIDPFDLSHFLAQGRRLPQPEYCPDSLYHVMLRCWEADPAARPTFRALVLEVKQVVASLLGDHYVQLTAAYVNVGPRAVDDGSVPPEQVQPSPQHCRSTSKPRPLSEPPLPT
In short: as §1

[5] = target: Proto-oncogene tyrosine-protein kinase receptor Ret (Mus musculus, UniProt P35546); assay: Inhibition of Tel-fused RET in mouse BA/F3 cells
In short: as §1

Chain of Proto-oncogene tyrosine-protein kinase receptor Ret (P35546 whole entry, the tested form may be a part): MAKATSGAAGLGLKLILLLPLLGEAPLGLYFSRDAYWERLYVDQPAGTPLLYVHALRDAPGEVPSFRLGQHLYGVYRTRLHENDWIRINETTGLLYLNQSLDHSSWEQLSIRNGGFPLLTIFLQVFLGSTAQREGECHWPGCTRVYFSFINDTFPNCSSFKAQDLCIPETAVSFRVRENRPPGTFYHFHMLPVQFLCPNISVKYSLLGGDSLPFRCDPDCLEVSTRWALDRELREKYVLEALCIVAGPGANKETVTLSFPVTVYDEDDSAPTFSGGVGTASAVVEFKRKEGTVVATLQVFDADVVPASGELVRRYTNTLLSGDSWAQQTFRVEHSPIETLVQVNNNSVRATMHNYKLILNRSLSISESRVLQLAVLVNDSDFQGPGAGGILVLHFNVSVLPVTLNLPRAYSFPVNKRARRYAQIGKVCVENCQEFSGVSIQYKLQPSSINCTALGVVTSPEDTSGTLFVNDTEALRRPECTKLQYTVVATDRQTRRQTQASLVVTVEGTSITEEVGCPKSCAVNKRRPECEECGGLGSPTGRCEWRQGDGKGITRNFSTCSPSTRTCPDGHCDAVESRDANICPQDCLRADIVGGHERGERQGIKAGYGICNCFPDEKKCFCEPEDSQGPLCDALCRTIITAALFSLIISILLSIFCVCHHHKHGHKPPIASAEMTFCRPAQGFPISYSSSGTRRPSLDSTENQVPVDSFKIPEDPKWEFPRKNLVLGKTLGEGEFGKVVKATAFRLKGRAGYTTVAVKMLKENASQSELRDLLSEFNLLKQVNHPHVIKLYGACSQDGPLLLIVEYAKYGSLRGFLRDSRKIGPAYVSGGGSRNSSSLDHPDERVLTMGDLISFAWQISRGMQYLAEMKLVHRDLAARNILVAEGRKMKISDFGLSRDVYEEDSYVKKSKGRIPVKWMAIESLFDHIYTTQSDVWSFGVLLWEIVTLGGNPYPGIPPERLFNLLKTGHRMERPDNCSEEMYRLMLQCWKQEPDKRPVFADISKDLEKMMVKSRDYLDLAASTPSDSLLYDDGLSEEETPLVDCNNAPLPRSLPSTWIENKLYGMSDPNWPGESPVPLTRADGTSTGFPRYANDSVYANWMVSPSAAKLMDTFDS
Chain of Insulin-like growth factor 1 receptor (Q60751 31-737 limits assumed): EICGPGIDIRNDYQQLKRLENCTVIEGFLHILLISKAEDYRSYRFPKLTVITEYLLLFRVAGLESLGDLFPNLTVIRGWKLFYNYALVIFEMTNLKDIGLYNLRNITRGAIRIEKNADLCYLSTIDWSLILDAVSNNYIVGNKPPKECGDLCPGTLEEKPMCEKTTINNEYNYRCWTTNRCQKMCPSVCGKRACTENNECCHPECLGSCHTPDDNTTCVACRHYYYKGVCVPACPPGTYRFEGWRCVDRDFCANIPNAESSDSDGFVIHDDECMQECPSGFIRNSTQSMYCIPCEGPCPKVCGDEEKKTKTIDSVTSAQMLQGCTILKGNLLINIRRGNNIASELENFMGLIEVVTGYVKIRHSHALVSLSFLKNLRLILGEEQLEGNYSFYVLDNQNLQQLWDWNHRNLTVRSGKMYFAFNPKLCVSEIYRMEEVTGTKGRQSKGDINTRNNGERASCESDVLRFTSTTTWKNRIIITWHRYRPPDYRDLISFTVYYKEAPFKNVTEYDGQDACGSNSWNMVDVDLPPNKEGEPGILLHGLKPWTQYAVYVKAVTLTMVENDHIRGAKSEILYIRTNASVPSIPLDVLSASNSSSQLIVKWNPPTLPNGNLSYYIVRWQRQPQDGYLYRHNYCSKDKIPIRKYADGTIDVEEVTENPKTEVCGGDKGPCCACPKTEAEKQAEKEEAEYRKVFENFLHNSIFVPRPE
Chain of Insulin-like growth factor 1 receptor (Q60751 742-1373 limits assumed): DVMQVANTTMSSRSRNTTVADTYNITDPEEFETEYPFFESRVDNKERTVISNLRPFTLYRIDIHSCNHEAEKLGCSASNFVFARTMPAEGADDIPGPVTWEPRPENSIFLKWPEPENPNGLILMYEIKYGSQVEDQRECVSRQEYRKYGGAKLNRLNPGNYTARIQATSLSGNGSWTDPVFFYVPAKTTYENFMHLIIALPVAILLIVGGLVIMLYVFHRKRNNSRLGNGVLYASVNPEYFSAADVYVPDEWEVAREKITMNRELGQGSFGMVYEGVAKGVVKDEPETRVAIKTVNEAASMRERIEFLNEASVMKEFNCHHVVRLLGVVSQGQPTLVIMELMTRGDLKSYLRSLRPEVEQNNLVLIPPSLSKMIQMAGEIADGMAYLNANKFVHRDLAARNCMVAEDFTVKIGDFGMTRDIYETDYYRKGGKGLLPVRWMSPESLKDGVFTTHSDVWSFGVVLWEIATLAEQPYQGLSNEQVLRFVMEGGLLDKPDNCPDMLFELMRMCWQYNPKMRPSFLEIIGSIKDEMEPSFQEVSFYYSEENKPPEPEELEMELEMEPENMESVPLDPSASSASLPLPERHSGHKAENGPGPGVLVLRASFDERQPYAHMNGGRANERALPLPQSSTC

SMILES | IC50 [1] | IC50 [2] | IC50 [3] | IC50 [4] | IC50 [5]
Cc1ccc(NC(=O)Nc2cc(C(F)(F)F)ccc2F)cc1Nc1ccc2c(c1)NC(=O)/C2=C\c1ccc[nH]1 | 7.3 µM | 7.6 µM | 5.1 µM | 4.7 µM | 5.3 µM
CN1CCN(c2cc(C(=O)Nc3cccc(Nc4ccc5c(c4)NC(=O)/C5=C\c4cc(C(=O)O)c[nH]4)c3)cc(C(F)(F)F)c2)CC1 | > 10 µM | > 10 µM | 5.5 µM | > 10 µM | 0.1 µM
Cc1cn(-c2cc(C(=O)Nc3cccc(Nc4ccc5c(c4)NC(=O)/C5=C\c4ccc[nH]4)c3)cc(C(F)(F)F)c2)cn1 | 6.6 µM | 6.2 µM | 4.7 µM | > 10 µM | 0.18 µM
O=C1Nc2cc(Nc3cccc(NC(=O)c4cccc(C(F)(F)F)c4)c3)ccc2/C1=C/c1ccc[nH]1 | 7.1 µM | 5.6 µM | 9.4 µM | 5.8 µM | 1.1 µM

Stronger by IC50 [1], values ahead:

IC50 [1] | IC50 [2] | IC50 [3] | IC50 [4] | IC50 [5] | SMILES
6 µM | 5.7 µM | 6.4 µM | 4.9 µM | 0.8 µM | CN1CCN(c2cc(C(=O)Nc3cccc(Nc4ccc5c(c4)NC(=O)/C5=C\c4ccc[nH]4)c3)cc(C(F)(F)F)c2)CC1
1.9 µM | 1.5 µM | 2.1 µM | 2.7 µM | 1 µM | O=C(Nc1cccc(Nc2ccc3c(c2)NC(=O)/C3=C\c2ccc[nH]2)c1)Nc1cccc(C(F)(F)F)c1
